Results taken from paper PMC10693208 (Evolutionary Bioinformatics Online, 2023).
“And” between values parts separate entries of the source, which are not always exact repeats. Identical values can stand only once. Like-named read-outs stand apart in the source and are kept apart here.

How the values were obtained:
HCT-116 cells [1] = test: Flow cytometric analysis of apoptosis; assay type: cell-based, human
EGFR^WT = EGFR^WT (Homo sapiens, UniProt P00533); test: In vitro EGFR kinase inhibition; assay type: biochemical
Sequence of EGFR^WT (P00533 25-1210): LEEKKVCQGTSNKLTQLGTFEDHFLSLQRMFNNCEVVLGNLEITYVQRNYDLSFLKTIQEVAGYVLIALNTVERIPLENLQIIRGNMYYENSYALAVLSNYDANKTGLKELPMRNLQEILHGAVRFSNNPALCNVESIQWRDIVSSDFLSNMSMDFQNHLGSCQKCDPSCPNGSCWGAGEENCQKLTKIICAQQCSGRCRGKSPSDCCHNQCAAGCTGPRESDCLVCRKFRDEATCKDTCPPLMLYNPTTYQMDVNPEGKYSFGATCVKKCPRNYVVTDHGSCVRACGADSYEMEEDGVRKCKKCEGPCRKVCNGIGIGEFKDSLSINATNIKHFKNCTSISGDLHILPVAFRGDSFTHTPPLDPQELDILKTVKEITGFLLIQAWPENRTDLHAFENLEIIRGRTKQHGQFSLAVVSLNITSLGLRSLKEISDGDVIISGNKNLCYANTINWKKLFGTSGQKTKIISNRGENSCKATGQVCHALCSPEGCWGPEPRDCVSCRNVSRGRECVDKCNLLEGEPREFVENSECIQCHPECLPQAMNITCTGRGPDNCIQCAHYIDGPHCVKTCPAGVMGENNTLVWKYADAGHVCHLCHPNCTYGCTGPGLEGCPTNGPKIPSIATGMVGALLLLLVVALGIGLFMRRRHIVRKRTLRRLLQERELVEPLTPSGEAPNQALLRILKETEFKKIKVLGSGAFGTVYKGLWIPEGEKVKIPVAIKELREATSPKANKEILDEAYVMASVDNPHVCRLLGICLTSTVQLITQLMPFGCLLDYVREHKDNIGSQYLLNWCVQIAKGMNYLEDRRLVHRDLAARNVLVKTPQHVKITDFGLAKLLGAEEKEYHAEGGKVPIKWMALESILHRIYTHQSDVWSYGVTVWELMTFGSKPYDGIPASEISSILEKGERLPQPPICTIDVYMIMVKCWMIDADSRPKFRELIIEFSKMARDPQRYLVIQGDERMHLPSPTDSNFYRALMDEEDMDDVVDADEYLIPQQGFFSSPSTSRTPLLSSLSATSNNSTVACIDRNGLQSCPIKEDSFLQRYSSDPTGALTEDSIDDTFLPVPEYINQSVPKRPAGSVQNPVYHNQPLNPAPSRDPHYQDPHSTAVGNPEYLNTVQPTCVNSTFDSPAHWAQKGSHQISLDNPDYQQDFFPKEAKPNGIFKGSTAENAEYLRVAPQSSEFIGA

H1975 cells = test: MTT cytotoxicity, H1975; assay type: cell-based; conditions: Homo sapiens, NCI-H1975, read-out: H1975 IC50
EGFR^T790M = EGFR^T790M (Homo sapiens, UniProt P00533, T790M); test: In vitro EGFR kinase inhibition; assay type: biochemical
Sequence of EGFR^T790M (P00533 25-1210 T790M): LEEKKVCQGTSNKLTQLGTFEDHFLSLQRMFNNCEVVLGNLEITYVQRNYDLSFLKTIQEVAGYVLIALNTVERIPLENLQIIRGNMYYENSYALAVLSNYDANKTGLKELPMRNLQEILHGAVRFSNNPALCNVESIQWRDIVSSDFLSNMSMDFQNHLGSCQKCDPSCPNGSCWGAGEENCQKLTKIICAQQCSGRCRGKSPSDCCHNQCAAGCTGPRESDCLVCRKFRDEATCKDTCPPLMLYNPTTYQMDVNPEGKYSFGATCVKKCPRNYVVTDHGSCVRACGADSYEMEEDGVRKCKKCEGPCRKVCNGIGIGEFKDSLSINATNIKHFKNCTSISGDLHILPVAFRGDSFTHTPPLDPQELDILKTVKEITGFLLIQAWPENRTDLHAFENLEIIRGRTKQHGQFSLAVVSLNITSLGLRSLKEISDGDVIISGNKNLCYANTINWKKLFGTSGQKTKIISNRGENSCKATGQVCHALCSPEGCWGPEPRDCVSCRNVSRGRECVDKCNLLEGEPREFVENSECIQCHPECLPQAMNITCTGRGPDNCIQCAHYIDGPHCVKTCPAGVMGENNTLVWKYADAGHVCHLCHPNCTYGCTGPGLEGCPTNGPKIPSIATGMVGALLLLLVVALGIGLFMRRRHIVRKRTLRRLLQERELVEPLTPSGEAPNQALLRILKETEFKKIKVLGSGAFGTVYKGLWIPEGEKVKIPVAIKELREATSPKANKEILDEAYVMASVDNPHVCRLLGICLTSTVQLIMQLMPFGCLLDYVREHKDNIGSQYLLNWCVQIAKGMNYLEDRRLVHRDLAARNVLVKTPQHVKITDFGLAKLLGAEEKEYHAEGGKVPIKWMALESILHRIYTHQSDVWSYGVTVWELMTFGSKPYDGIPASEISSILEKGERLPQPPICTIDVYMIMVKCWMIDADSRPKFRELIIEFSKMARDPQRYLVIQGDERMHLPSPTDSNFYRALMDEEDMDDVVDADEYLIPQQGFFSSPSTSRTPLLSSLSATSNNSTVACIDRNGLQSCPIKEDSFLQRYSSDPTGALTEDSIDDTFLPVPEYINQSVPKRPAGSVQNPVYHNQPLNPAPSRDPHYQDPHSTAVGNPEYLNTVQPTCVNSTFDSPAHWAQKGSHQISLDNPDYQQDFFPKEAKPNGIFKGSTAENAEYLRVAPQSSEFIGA

Bcl-2 = test: RT-PCR, Bcl-2 level in HCT-116 cells; assay type: cell-based, human
Casp3 = test: RT-PCR, Casp3 level in HCT-116 cells; assay type: cell-based, human; conditions: HCT-116 treated with 23.3 µM, vs control cells = 1
How it was run: (§1)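 Total RNA extracted from HCT-116 cells after test compound exposure using a commercial extraction kit. Transcript levels were measured by RT-PCR with SYBR Green master mix. Expression was compared with untreated control cells, taken as 1, and reported as fold change.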

BAX = test: RT-PCR, BAX level in HCT-116 cells; assay type: cell-based, human; conditions: HCT-116 treated with 23.3 µM, vs control cells = 1
How it was run: as §1

Casp9 = test: RT-PCR, Casp9 level in HCT-116 cells; assay type: cell-based, human; conditions: HCT-116 treated with 23.3 µM, vs control cells = 1
How it was run: as §1

HCT-116 cells [2] = test: MTT cytotoxicity, HCT-116; assay type: cell-based, human
[3] = Homo sapiens, HCT-116, read-out: HCT-116 IC50, MTT, erlotinib as reference
[4] = read-out: HCT-116 IC50, MTT, erlotinib as reference

SMILES | increase of the total percentage of apoptotic cells vs control (HCT-116 cells [1]; HCT-116) [folds] | Apoptosis, Early (HCT-116 cells [1]; HCT-116, 72 h, Annexin V/PI) [%] | Apoptosis, Late (HCT-116 cells [1]; HCT-116, 72 h, Annexin V/PI) [%] | Necrosis (HCT-116 cells [1]; HCT-116, 72 h, Annexin V/PI) [%] | IC50 (EGFR^WT) [µM] | IC50 (H1975 cells) [µM] | IC50 (EGFR^T790M) [µM] | Bcl-2 reduction compared to the control (Bcl-2; HCT-116, reduction factor) [fold] | RT-PCR Fold change Bcl-2 (Bcl-2; HCT-116 treated with 23.3 µM, vs control cells = 1) | RT-PCR Fold change Casp3 (Casp3) | RT-PCR Fold change BAX (BAX) | RT-PCR Fold change Casp9 (Casp9) | IC50 (HCT-116 cells [2]; [3]) [µM] | selectivity index (SI), HCT-116 (HCT-116 cells [2]; SI = IC50 normal cells (Vero) / IC50 cancer cells) | IC50 (HCT-116 cells [2]; [4]) [µM]
Cn1cnc2c1c(=O)n(CC(=O)Nc1c(Cl)cccc1Cl)c(=O)n2C [Compound T-1-DOCA, N-(2,6-Dichlorophenyl)-2-(3,7-dimethyl-2,6-dioxo-2,3,6,7-tetrahydro-1H-purin-1-yl)acetamide] | ~10 | 8.55 | 18.07 | 3.09 | 0.0569 | 14.1 | 0.269 | 2 | 0.521 | 3.8 and 3.829 | 5.522 | 2.2 and 2.238 | 23.4 | 4.1 | 23.3
C#Cc1cccc(Nc2ncnc3cc(OCCOC)c(OCCOC)cc23)c1 [Erlotinib, reference compound] | – | – | – | – | – | – | – | – | – | – | – | – | 17.8 | – | 17.9
